Results on 37 variants are retold here after the RNAGym collection of RNA variant scans (doi:10.1126/science.aae0568).

Fewer inactive variants are shown than the library holds.

B1: tRNA (parent)
chain: GUUCCGUUGGCGUAAUGGUAACGCGUCUCCCUCCUAAGGAGAAGACUGCGGGUUCGAGUCCCGUACGGAACG

In the data set the parent is B1. Put plainly: yeast fitness relative to wild type (ratio to wild type); higher = fitter; tRNA-Arg(CCU), competitive growth, 37 C, YPD. The method, boiled down: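 Variants of the tRNA-Arg(CCU) gene were chemically synthesised with a 3% per-site mutation rate across 69 sites and placed at the native genomic locus in Saccharomyces cerevisiae. Six parallel replicates of the pooled strains were competed in YPD at 37°C for 24 hours, and gene amplicons from the start and end populations were read by 100-nucleotide paired-end sequencing. Darwinian fitness relative to wild type was derived from changes in genotype frequencies. Genotypes required ≥ 100 starting reads, and estimates < 0.5 were set to 0.5.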
With GUUCCGUUGGCGUCAUGGUAACGCGACUCCCUCAUAAGGAGAAAACUGCGGGUUCGAGUCCCGUACCGAACG [A14C U26A C34A G44A G67C], the yeast fitness was ≤ 0.5.
The value for GUUCCGUUGGCGUAAUGGUAACGGGUCUCCCUCCUAGGGAGCAGACUGCGGGUUCGAGUCCCGUACGGAUCG [C24G A37G A42C A70U] was ≤ 0.5; that for GUUCCGUUGGCGCAAUGGUAACCCGUCUCCCUCCUAAGGAGAAGACUGCGGGUUCGAGUCCCGUACGGAGCG [U13C G23C A70G] was 0.585.
GUCCCGUCGGCGUGAUGGUAACGCGUCGCCCUCCUUAGGAGAAGAUCGCGGGUUCGAGUCUCGUACGGAACG [U3C U8C A14G U28G A36U C46U U47C C61U]: the yeast fitness was determined as 0.553.
The result for GGUCCAUUGGCGUAAUGGUAACGCGUCUCCCUCCUAAGGAGAAGACUGCGGGUUUGAGUCCCGUACGGAACG [U2G G6A C55U] reads ≤ 0.5; that for GUUUCGUUGGCGUAAUGGUAACGCGUCUCCGUCCUAAAGAGAAGACUGCGGGUUCGAGUCACAUACGGAACG [C4U C31G G38A C61A G63A], ≤ 0.5.
As for GUUCCGUUGGCAGAAUGGUAACCGGUCUGCCUCCUCAGGAGAAGACUGCGGGUUCGAGUCCCGUACGGAACG [G12A U13G G23C C24G C29G A36C], the yeast fitness is ≤ 0.5.
For GUUCCGUUGGCGUAAUGGCAACGCGUCUCCCUCCUAGGGAGAAGACUGAGGGUUCGAGUCCCGUACGGAACG [U19C A37G C49A], the yeast fitness was ≤ 0.5.
With GUUCCGUUGGCGUAGUGGUGACGCGUCUCCCUCCUAAGGUGAAGACUGCGGGUUCGAGUCCCGUACGGAACG [A15G A20G A40U], the yeast fitness is 0.808.
GUUCCGUCGGCGUAAUGAUAACGCGUGUCCCUCAUAAGGAGAAGACAGCGGGUUCGAGUCCCGUACGGAACG [U8C G18A C27G C34A U47A]: the yeast fitness was ≤ 0.5.
Regarding GUUCCGUUGGCGUAAUGGAAACGCGUCUCCCUCGUAUGGAGAAGACUGGGGGUUCGAGUCCCGUACGGAACG [U19A C34G A37U C49G], the yeast fitness was ≤ 0.5.
Turning to GCUCCGUUCGCGCAAUGGUAACGCGUCUCCCUCCUAAGGAGAAGACUGCGGGUUCGAGUCCCGUACGCAACG [U2C G9C U13C G68C], the yeast fitness was ≤ 0.5.
Consider GUUCCGUUGGCGUAAUGGUGAGGCGUCUCCCUCCUAAGGAGAAGACCGCGGGGUCGAGUCCCGUACGGAACG [A20G C22G U47C U53G], for which the yeast fitness was ≤ 0.5.
The value for GUUCCGUUGGCGUUAUGGUAACGCGUCUCUCUCCUAAGGAGAAGACUGCGGGAUCGAGUCCCGUACGGAACG [A14U C30U U53A] was ≤ 0.5; that for GUUACGUUGGCGUAAUGGUAACGCGUCUCCCUCCUAAGGAGAAGACUGCGGCUUCGAGUCCCGUACGGAACG [C4A G52C] was 0.661; that for GUUCCGUUGGCGUAAUGGUAACGCGUCUCGCUCCUAAGGCGAAGACUGCGGGUUCGAGUCCCGUACGGAACG [C30G A40C] was 0.595.
For GUUCCCUUGGCGUGAUGGUAACGCGUCACCCUCCUAAGGAGAAGAGUGCGGGUCCGAGUCCCGUACGUAACG [G6C A14G U28A C46G U54C G68U], the yeast fitness was ≤ 0.5.
As to GUUCCGUUGGAGUAAUGGUAACGCCCCUUCCUCCUAAGGAGAAGACUGCGGGUUCGAGUCCCGUCCGGAUCG [C11A G25C U26C C29U A65C A70U], the yeast fitness amounted to 0.558.
The value for GUUCCGUUGCCGUAAUGGUAACGCGUCUCCCUCCUAAGGAGAAGACUGCGGGUUCGAGUCCCGCACGGAACG [G10C U64C] was 0.618; that for GUUCCGUUGGCGUAAUGGGAACGCGUCUCCCUCCUAGGGAGAAGACUGCGGGUUCGAGUCCCGUAUGGUACG [U19G A37G C66U A69U] was 0.691; that for GUUCCGUUGGCGUAAUGGUAACGUGUCUCCCUCCUAAGGGGAAGACUGCGGGUUCGACUCCCGUACGGAACG [C24U A40G G58C] was 0.579.
Turning to GUUCCGUUGGCGUAAUGGUAACACGUCUCUCUCCUAAGGAGAAGACUACGGGUUAGAGUCCCGUACGGAACG [G23A C30U G48A C55A], the yeast fitness is ≤ 0.5.
The result for GUUCCGUUGGCGUAAUGGUAACGCGUCUCCCUUCUAAGGAGAGGACUGCGGGUUCGAGUCCCGUACGGAUCG [C33U A43G A70U] reads 0.637; that for GUUCCGUUGGCGUAAUGGUAACGCGUCUCCCUUCUAAGGAGAAGACUGCGGGUUCGAUUCACGUACGGAACG [C33U G58U C61A], ≤ 0.5.
The result for GUUCCGUUGGCGUAAUGGUAACGCGUCUCCCUCCUACGGAGAAGACUGCGGGUUUGAGUCCCAUACCGAACG [A37C C55U G63A G67C] reads 0.617; that for GUUCCGUUGGCGUAAUGGUAACGCGUCUCCCUCCUAAGAAGAAGACUGCGCGUUCGAGCCCCGUACGGAACG [G39A G51C U59C], ≤ 0.5; that for GUUCCGUUGGCGUAAUGGUAACGUGUCUCCCUCCUUGGGCGAAGACUGCGGGUUCGAGUCCCGUACGGAACG [C24U A36U A37G A40C], ≤ 0.5.
In the case of GUUCCGAAGCCGUAAUGGUAACGCGUGUCCCUCGUAAGGAGAAGACUGCGGGUUUGAGUCCCGUACGGAACG [U7A U8A G10C C27G C34G C55U], the yeast fitness stood at 0.527.
With GUUCCGUUGGCGUAAUGGUAACGCGUCUCUCUCCUAAAGAGAAGACUGCGGGUUCGAGUGCCGUACGGAACG [C30U G38A C60G], the yeast fitness came to 0.537.
The value for GUACCGUUCGCGUAAUGGUAACGCGUCUCCCUCCUAAGGAGAAGACUGCGGGUUCGAGUCCCGUCCGGAACG [U3A G9C A65C] was ≤ 0.5; that for GUUCGGUUGGCGUAAUGGUAACGCAUCUCCCUCCUAAGGAGAAGAUUGCGGGUUCGAGUCCCGUACGGUACG [C5G G25A C46U A69U] was 0.576; that for GUUCCGUUGGCGUACUGGUAACGCGUCUCCCUCCUAAGGAGAAGACUGCGGGUUCGAGUCUCGUACGGAACG [A15C C61U] was 0.713.
The result for GUUCCGUUGGCGUAAUGGUAACGCGUCUCCCUCCUAAGGAGAACACUGCGGGUUCGAGUCCCGUACAGAACG [G44C G67A] reads 0.722; that for GUUCCGUUGGCGUAAUGGUAACGCGUGUCCCUCCUAAGGAGAAGACUGCGGGUUAGAGUCCCGUAUGGAACG [C27G C55A C66U], 0.545.
As to GUUCCGUUGGUGUAAUGGUAACGCGUCUCCCUCCUAAGGAGAAGACUACGCGUUCGAGUCCCGUACGUAACG [C11U G48A G51C G68U], the yeast fitness was determined as 0.59.
GUUCCGUUGGCGUAAUGGUACCGCGUCUCCCUCCUAAGGAGAAGACUGCCGGUUCGAGUCCCGUACGGAACG [A21C G50C]: the yeast fitness is 0.584.
The result for GUUCCGUUGGCGUAUUGGUAACGCGUCUCCCUCCUAAAGAGAAGACUGCGGGUUCGAGUCCCGUACGGAACG [A15U G38A] reads 0.635.
